Here are results for 19 molecules from ChEMBL document CHEMBL1122630, “Inhibitors of inosinic acid dehydrogenase. 2-Substituted inosinic acids” (J Med Chem, 1984).

The target in the first experiment is T1, Inosine-5'-monophosphate dehydrogenase (Escherichia coli K-12, UniProt P0ADG7).
T1 sequence (P0ADG7 whole entry): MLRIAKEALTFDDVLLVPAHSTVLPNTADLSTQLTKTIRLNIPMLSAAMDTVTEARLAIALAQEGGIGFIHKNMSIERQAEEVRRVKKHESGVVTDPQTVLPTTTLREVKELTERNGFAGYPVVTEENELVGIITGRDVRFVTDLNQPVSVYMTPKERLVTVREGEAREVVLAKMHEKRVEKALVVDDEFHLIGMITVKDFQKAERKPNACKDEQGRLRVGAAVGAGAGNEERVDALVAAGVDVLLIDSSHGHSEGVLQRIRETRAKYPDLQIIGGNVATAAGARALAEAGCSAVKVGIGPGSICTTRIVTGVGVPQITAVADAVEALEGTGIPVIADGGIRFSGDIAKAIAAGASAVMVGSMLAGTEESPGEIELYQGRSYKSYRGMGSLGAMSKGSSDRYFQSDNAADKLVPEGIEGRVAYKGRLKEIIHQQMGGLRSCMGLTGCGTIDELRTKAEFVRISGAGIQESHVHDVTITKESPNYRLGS
Put plainly: Ability to inhibit Inosine-5'-monophosphate dehydrogenase isolated from Escherichia coli. The following applies: read-out: I50. An outline of the steps: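 Crude E. coli IMP dehydrogenase (0–40% ammonium sulfate precipitate) in 0.05 M Tris pH 8.5 with 33.4 mM KCl, 1.5 mM glutathione, 0.8 mM NAD+ and 0.002 unit enzyme, run at 25 °C. NADH rise at 340 nm gave initial rates. I50 was read graphically at 50 µM IMP, with inhibitor levels bracketing 50%; duplicates agreed within 20%. Ki came from a competitive-equation fit over 10–75 µM IMP.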
In the case of `CCCCCCCc1nc(O)c2ncn(C3O[C@@H](COP(=O)(O)O)[C@H](O)[C@@H]3O)c2n1` (some centres undefined), the IC50 amounted to 270 µM.

`O=[N+]([O-])c1cc(CSc2nc(O)c3ncn(C4O[C@@H](COP(=O)(O)O)[C@H](O)[C@@H]4O)c3n2)cc([N+](=O)[O-])c1` (some centres undefined): the IC50 was 85 µM.

As to `CCCCCCCCCc1nc(O)c2ncn(C3O[C@@H](COP(=O)(O)O)[C@H](O)[C@@H]3O)c2n1` (some centres undefined), the IC50 was 160 µM.

For `CCCCCCc1nc(O)c2ncn(C3O[C@@H](COP(=O)(O)O)[C@H](O)[C@@H]3O)c2n1` (some centres undefined), the IC50 was determined as 580 µM.

For the molecule `COc1ccc(-c2nc(O)c3ncn(C4O[C@@H](COP(=O)(O)O)[C@H](O)[C@@H]4O)c3n2)cc1` (some centres undefined), the IC50 amounted to 810 µM.

With `O=P(O)(O)OC[C@@H]1OC(n2cnc3c(O)nc(Cc4ccccc4)nc32)[C@@H](O)[C@H]1O` (some centres undefined), the IC50 was found to be 770 µM.

For the molecule `O=P(O)(O)OC[C@@H]1OC(n2cnc3c(O)nc(Cc4cccnc4)nc32)[C@@H](O)[C@H]1O` (some centres undefined), the IC50 came to 430 µM.

For the molecule `O=P(O)(O)OC[C@@H]1OC(n2cnc3c(O)nc(-c4ccccc4)nc32)[C@@H](O)[C@H]1O` (some centres undefined), the IC50 was more than 1000 µM.

With `O=P(O)(O)OC[C@@H]1OC(n2cnc3c(O)nc(SCc4ccccc4Cl)nc32)[C@@H](O)[C@H]1O` (some centres undefined), the IC50 is 72 µM.

Take `O=[N+]([O-])c1cccc(CSc2nc(O)c3ncn(C4O[C@@H](COP(=O)(O)O)[C@H](O)[C@@H]4O)c3n2)c1` (some centres undefined): the IC50 turned out to be 33 µM.

With `CCCCCCCCc1nc(O)c2ncn(C3O[C@@H](COP(=O)(O)O)[C@H](O)[C@@H]3O)c2n1` (some centres undefined), the IC50 came to 680 µM.

In the case of `CCCCCCCCCCc1nc(O)c2ncn(C3O[C@@H](COP(=O)(O)O)[C@H](O)[C@@H]3O)c2n1` (some centres undefined), the IC50 stood at 150 µM.

As for `O=P(O)(O)OC[C@@H]1OC(n2cnc3c(O)nc(-c4cccnc4)nc32)[C@@H](O)[C@H]1O` (some centres undefined), the IC50 is more than 1000 µM.

Regarding `O=P(O)(O)OC[C@@H]1OC(n2cnc3c(O)nc(/C=C/c4ccccc4)nc32)[C@@H](O)[C@H]1O` (some centres undefined), the IC50 came to 69 µM.

As for `O=[N+]([O-])c1ccc(CSc2nc(O)c3ncn(C4O[C@@H](COP(=O)(O)O)[C@H](O)[C@@H]4O)c3n2)cc1` (some centres undefined), the IC50 amounted to 56 µM.

The next experiment deals with IMP dehydrogenase (Escherichia coli). Put plainly: Ability to inhibit Inosine-5'-monophosphate dehydrogenase isolated from Escherichia coli.
Settings: not given
Usually Ki stands for a measure of affinity in units of concentration, obtained from inhibition or displacement. Low readings indicate a stronger hold on the target, high ones a looser hold on the target. In turn, `CCCc1nc(O)c2ncn(C3O[C@@H](COP(=O)(O)O)[C@H](O)[C@@H]3O)c2n1` (some centres undefined) displayed an inhibition constant (Ki) of 190 µM.

In turn, `COc1nc(O)c2ncn(C3O[C@@H](COP(=O)(O)O)[C@H](O)[C@@H]3O)c2n1` (some centres undefined) yielded a Ki of 46 µM.

`Cc1nc(O)c2ncn(C3O[C@@H](COP(=O)(O)O)[C@H](O)[C@@H]3O)c2n1` (some centres undefined) showed a Ki of 600 µM.

The molecule `O=P(O)(O)OC[C@@H]1OC(n2cnc3c(O)nc(Cl)nc32)[C@@H](O)[C@H]1O` (some centres undefined) displayed a Ki of 120 µM.
